Where “and” joins values, the source holds several entries; their conditions need not be identical. Equal values may be shown once.
How the values were obtained:
[1] = test system: Pin1 Cys113; experiment: CITe-Id chemoproteomic cysteine profiling; type: cell-based; settings: PATU-8988T cells, 100, 500, 1,000 nM, 5 h
Procedure, shortened: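 Live PATU-8988T cells exposed to test compound at 100, 500 or 1,000 nM for 5 h, then lysed. Lysates co-incubated with the desthiobiotin-tagged probe (2 µM) for 18 h. Probe-labelled cysteines were identified and quantified proteome-wide for dose-dependent competition.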

[2] = target: T1, GST-Pin1 (Homo sapiens, UniProt Q13526); experiment: Competitive fluorescence polarization; type: binding
Procedure, shortened: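 GST-Pin1 (250 nM) preincubated 14 h at 4 °C with compound and 5 nM N-terminal fluorescein-labelled peptide probe (Bth-D-pThr-Pip-Nal). Buffer: 10 mM HEPES, 10 mM NaCl, 1% glycerol pH 7.4, 10 µg ml-1 BSA, 0.01% Tween-20, 1 mM DTT. Ki calculated from probe concentration, 85% probe bound and Pin1 concentration. Kinact from dose- and time-dependent runs. n = 3 samples ± s.e.m.; 2 experiments.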

[3] = test system: NGP; experiment: 2D growth over time viability; type: cell-based; settings: 2.5 μM after 8 days
Procedure, shortened: (§1)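 Cells seeded at 500 per well (PATU-8988T: 100 per well) and dosed with test compound or DMSO the next day. Kept at 37 °C, 5% CO2, with medium and compound renewed every 48 h. One plate per time point (days 0, 2, 4, 6, 8); the day 0 plate was read before dosing. Viability measured by CellTiter-Glo luminescence.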

[4] = test system: PATU-8988T Pin1 KO cells; experiment: 3D Matrigel dome antiproliferative assay; type: cell-based; settings: 1 μM, 9-day treatment
Procedure, shortened: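 1,000 cells per Matrigel dome, one dome per well, left 15 min at 37 °C to solidify. Medium with test compound renewed every 3 days. After 9 days, 3D CellTiter-Glo was added and the plate shaken 1 h at room temperature before reading luminescence. n = 9 biological replicates per condition.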

[5] = test system: Mino B cells; experiment: RNA-seq differential expression; type: cell-based, human; settings: 1 μM, 6 h
Procedure, shortened: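 Mino cells grown in RPMI 1640 with 15% FBS and 1% penicillin/streptomycin at 37 °C, 5% CO2 in a humidified incubator.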

[6] = test system: Pin1; experiment: Live cell competition pulldown; type: cell-based
Procedure, shortened: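 2.5 million cells per 10-cm plate, dosed next day with DMSO or test compound (5 h, or as indicated). Cells washed in cold PBS, scraped and lysed in HEPES pH 7.4/NP-40 buffer with TCEP. Lysate (500 µg) incubated with desthiobiotin probe (1 µM, 1 h, 4 °C), then streptavidin agarose (1.5 h, 4 °C). Pin1 pulldown detected by immunoblot.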

[7] = test system: KPC mouse-derived pancreatic cancer cells in B6 mice; experiment: KPC orthotopic pancreatic cancer mouse model; type: in vivo; settings: for survival: n = 8
Procedure, shortened: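 Pancreatic cancer cells from a KPC mouse (Pdx1-Cre, lsl-KrasG12D/+, lsl-tp53R172H/+) transplanted orthotopically into the pancreatic tail of B6 mice. Daily IP dosing with vehicle or test compound at 20 or 40 mg kg-1 began one week later. Mice were euthanised when the largest control tumour reached 2 cm in length, and tumours were collected and measured.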

[8] = test system: Tg(dβh:MYCN;dβh:EGFP) zebrafish; experiment: Zebrafish MYCN neuroblastoma initiation model; type: in vivo; settings: 25–100 μM in water
Procedure, shortened: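 Three-day-old embryos placed five per well and exposed to DMSO or test compound in egg water. Live fish imaged for bright-field and EGFP fluorescence under identical conditions. EGFP-positive tissue area quantified from the images.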

[9] = test system: MDA-MB-468; experiment: 2D growth over time viability; type: cell-based; settings: up to 8 days, 2.5 μM
Procedure, shortened: as §1

[10] = test system: Kuramochi; experiment: 2D growth over time viability; type: cell-based; settings: up to 8 days
Procedure, shortened: as §1

[11] = test system: PATU-8988T Pin1 KO cells; experiment: 2D growth over time viability; type: cell-based; settings: 1 μM, up to 8 days
Procedure, shortened: as §1

[12] = target: T1, GST-Pin1; experiment: Chymotrypsin-coupled PPIase activity assay; type: biochemical; settings: read-out: apparent Ki (PPIase assay); measured at 12 h
Procedure, shortened: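 GST-Pin1 (50 nM) preincubated with test compound for 12 h at 4 °C in 35 mM HEPES pH 7.8, 0.2 mM DTT, 0.1 mg ml-1 BSA. Chymotrypsin (final 6 mg ml-1) was added just before starting, followed by Suc-Ala-pSer-Pro-Phe-pNA substrate.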

[13] = Mouse pharmacokinetic profiling; type: in vivo; settings: oral 10 mg kg^–1, three mice
[14] = test system: Pin1 Cys113; experiment: rdTOP-ABPP chemoproteomic cysteine profiling; type: cell-based; settings: MDA-MB-231 cells, 5 μM, 2 h
Procedure, shortened: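 MDA-MB-231 cells at 70% confluence treated 2 h with DMSO or 5 µM compound in serum-free medium. Lysed by sonication in PBS/0.1% Triton X-100; spun 100,000g, 30 min. Proteome (2 mg ml-1) labelled with 100 µM iodoacetamide-alkyne, 1 h RT. Clicked 1 h to biotin-acid-N3 (CuSO4/TBTA/TCEP). LC-MS/MS with cysteine modification +322.23688 Da; light/heavy ratios quantified.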

[15] = Hepatic microsome stability; type: in vitro ADME, mouse; settings: 1 μM, 1 mg ml^−1 microsomes, NADPH
Procedure, shortened: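 Test compound (1 µM) incubated with hepatic microsomes (1 mg ml-1) in 100 mM KPi, pH 7.4. Reaction started by adding 1 mM NADPH.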

[16] = test system: Th-MYCN mice tumors; experiment: Th-MYCN murine neuroblastoma model; type: in vivo
Procedure, shortened: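 Tumours in TH-MYCN mice monitored weekly by palpation; mice with 4–5 mm tumours were enrolled. Groups received test compound at 40 mg kg-1 by oral gavage once or twice daily, or vehicle (5% NMP, 5% kolliphor, 20% DMSO) once daily. The twice-daily arm was capped at 56 doses. Tumour volume measured by 1 Tesla MRI under isoflurane with core temperature held at 37 °C. Two-tailed Student's t test.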

[17] = dose- and time-dependent FP assay

T1 sequence (Q13526 whole entry): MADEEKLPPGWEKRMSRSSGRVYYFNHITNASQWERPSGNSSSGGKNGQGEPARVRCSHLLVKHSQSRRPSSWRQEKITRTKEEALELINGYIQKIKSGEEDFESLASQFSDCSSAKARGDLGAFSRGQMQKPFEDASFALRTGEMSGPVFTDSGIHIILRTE

CC(C)(C)CN(C(=O)CCl)C1CCS(=O)(=O)C1 (stereo not drawn) [Sulfopin]
cysteines with dose-dependent competition (of 162 labeled by Sulfopin-DTB) [1]: only Pin1 Cys113
Kinact [2, 17]: 0.03 min⁻¹
second-order rate constant (Kinact/Ki) [2, 17]: 84 M⁻¹ s⁻¹
Ki ([2]; read-out: apparent Ki (FP assay), after 14 h incubation): 17 nM
antiproliferative effect (growth over time) [3]: significant viability effects
antiproliferative activity in 3D Matrigel domes [4]: no effects observed
number of genes significantly downregulated [5]: 206
time to complete Pin1 engagement ([6]; 1-μM treatment, PATU-8988T cells): ≤ 4 h
concentration fully engaging Pin1 ([6]; HCT116 cells, 5 h): 0.5 µM
concentration of maximal Pin1 engagement ([6]; PATU-8988T and HCT116 cells, 5 h): 0.5 to 1 µM
concentration fully engaging Pin1 ([6]; PATU-8988T cells, 5 h): 1 µM
Pin1 engagement after 72 h ([6]; PATU-8988T or HCT116 cells, 72 h): > 50%
survival ([7]; 20 mg kg^−1 daily): 37.5 days
average tumor volume ([7]; 40 mg kg^−1 daily IP, 27 days, n = 4): 1,210.91 cm^3
survival ([7]; 40 mg kg^−1 daily): 48.125 days
average increase in survival ([7]; 40 mg kg^−1 versus control): 18.125 days and 18 days
neuroblastoma-initiating hyperplasia [8]: significantly suppressed
toxicity in zebrafish embryos [8]: no evidence of toxicity was observed
antiproliferative effect (growth over time) [9]: most pronounced sensitivity
antiproliferative effect (growth over time) [10]: only slight effects
effect on cellular viability [11]: no significant effect on viability
Ki [12]: 211 nM
oral bioavailability (F%) [13]: 30%
Cmax ([13]; read-out: average cmax (peak concentration)): 11.5 µM
competition ratio R, Pin1 Cys113 [14]: 15
competition ratio R, all other identified cysteines ([14]; 2,134 peptides): < 2.5
half-life in mouse hepatic microsomes [15]: 41 min
average increase in survival ([16]; 40 mg kg^−1 BID oral gavage): 28 days
mice with actual reduction in tumor size (MRI) ([16]; 40 mg kg^−1 BID, 7-day treatment, n = 6): five out of six
average increase in survival ([16]; 40 mg kg^−1 QD oral gavage): 10 days

Source: PMC9119696 (Nature chemical biology, 2021)
